According to ChEMBL document CHEMBL3352316, “Optimization of physicochemical properties and safety profile of novel bacterial topoisomerase type II inhibitors (NBTIs) with activity against Pseudomonas aeruginosa” (Bioorg Med Chem, 2014):
Converted amounts (≈) assume the structure as drawn.

Experiments:
[1] = Half life in beagle dog at 10 mg/kg, iv; format: ADME, organism-based, Canis lupus familiaris; set-up: dose 10 mg/kg, route intravenous; conditions: in vivo
In short: (§1)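 Male rats (Wistar Han) and Beagle dogs received 10 mg/kg as a 15 min iv infusion. Serial 200 µL whole-blood samples were taken from 0 to 24 h. Plasma levels were measured by LC–MS/MS against a standard curve after methanol protein precipitation. Parameters were estimated non-compartmentally.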

[2] = tested on: Escherichia coli; assay: Antimicrobial activity against Escherichia coli W3110 after 18 to 20 hrs by broth microdilution; format: functional; conditions: K-12 substr. W3110
In short: (§2)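 Broth microdilution followed CLSI guidelines in Mueller Hinton broth. Inocula were grown 18–20 h at 35 °C on blood agar. Compound in DMSO was tested in doubling dilutions from 64 to 0.06 µg/mL, at 2% DMSO final. Plates were incubated 18–20 h and read at OD 620 nm. MIC was taken as the concentration giving >90% growth inhibition.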

[3] = molecular target: Voltage-dependent L-type calcium channel subunit alpha-1C (Homo sapiens, UniProt Q13936); assay: Inhibition of […] channel Cav1.2 (unknown origin)
In short: (§3)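 Automated IonWorks patch clamp was run on CHO or HEK cells expressing each channel. A channel-specific voltage pulse was applied before compound and again about 3 min after addition.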

[4] = Partition co-efficient, log D of the compound at pH 7.4 by shake flask method; format: physicochemical; conditions: buffer
In short: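 Shake-flask method with 10 mM phosphate buffer pH 7.4 against n-octanol, shaken 1 h at 1200 rpm to equilibrium. Analysis was by LC/UV with MS confirmation.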

[5] = Half life in rat at 10 mg/kg, iv; format: ADME, organism-based; set-up: dose 10 mg/kg, route intravenous; conditions: in vivo; in short: as §1
[6] = molecular target: Potassium voltage-gated channel subfamily A member 5 (Homo sapiens, UniProt P22460); assay: Inhibition of potassium channel Kv1.5 (unknown origin); in short: as §3
[7] = molecular target: Sodium-dependent serotonin transporter (Homo sapiens) (UniProt P31645); assay: Inhibition of SERT (unknown origin) at 30 uM
[8] = Clearance in rat at 10 mg/kg, iv; format: ADME, organism-based; set-up: dose 10 mg/kg, route intravenous; conditions: in vivo; in short: as §1
[9] = molecular target: 5-hydroxytryptamine receptor 4 (Homo sapiens) (UniProt Q13639); assay: Inhibition of 5-HT4 receptor (unknown origin) at 30 uM
[10] = Aqueous solubility of the compound; format: physicochemical; conditions: buffer
[11] = molecular target: Sodium channel protein type 5 subunit alpha (Homo sapiens, UniProt Q14524); assay: Inhibition of […] channel Nav1.5 (unknown origin); in short: as §3
[12] = Inhibition of Escherichia coli topoisomerase IV ATPase activity
[13] = Volume of distribution in rat at 10 mg/kg, iv; format: ADME, organism-based; set-up: dose 10 mg/kg, route intravenous; conditions: in vivo; in short: as §1
[14] = tested on: Klebsiella pneumoniae; assay: Antimicrobial activity against Klebsiella pneumoniae after 18 to 20 hrs by broth microdilution; format: functional; in short: as §2
[15] = AUC in rat at 10 mg/kg, iv; format: ADME, organism-based; set-up: dose 10 mg/kg, route intravenous; conditions: plasma; in short: as §1
[16] = Fraction unbound in human plasma by LC/MS-MS analysis; format: ADME, cell-free
In short: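 Equilibrium dialysis: 10 µM compound was spiked into human plasma against phosphate buffer and rotated at 37 °C for 16 h. Plasma and buffer concentrations were quantified by LC/MS–MS with a C18 column and ESI MRM detection.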

[17] = AUC in beagle dog at 10 mg/kg, iv; format: ADME, organism-based, Canis lupus familiaris; set-up: dose 10 mg/kg, route intravenous; conditions: plasma; in short: as §1
[18] = molecular target: T1, Potassium voltage-gated channel subfamily KQT member 1 (Homo sapiens, UniProt P51787); assay: Inhibition of potassium channel IKs (unknown origin); in short: as §3
T1 sequence (P51787 whole entry): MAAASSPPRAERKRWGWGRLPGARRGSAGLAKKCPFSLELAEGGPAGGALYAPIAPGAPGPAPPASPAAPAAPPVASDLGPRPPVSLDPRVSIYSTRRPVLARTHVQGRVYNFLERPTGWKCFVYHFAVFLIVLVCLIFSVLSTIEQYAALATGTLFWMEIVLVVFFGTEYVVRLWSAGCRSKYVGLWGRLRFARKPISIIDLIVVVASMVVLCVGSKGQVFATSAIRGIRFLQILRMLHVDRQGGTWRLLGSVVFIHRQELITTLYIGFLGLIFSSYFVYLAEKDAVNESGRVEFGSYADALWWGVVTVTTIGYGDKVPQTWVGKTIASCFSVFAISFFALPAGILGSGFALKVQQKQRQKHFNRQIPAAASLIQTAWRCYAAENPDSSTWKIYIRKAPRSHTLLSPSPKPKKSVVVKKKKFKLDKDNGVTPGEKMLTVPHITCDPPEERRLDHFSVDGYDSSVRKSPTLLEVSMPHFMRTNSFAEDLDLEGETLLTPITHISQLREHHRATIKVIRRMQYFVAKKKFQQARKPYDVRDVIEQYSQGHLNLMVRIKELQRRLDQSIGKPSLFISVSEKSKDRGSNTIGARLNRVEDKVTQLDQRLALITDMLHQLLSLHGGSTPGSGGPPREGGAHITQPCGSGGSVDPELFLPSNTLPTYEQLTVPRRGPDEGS

[19] = tested on: Staphylococcus aureus; assay: Antimicrobial activity against methicillin-susceptible Staphylococcus aureus after 18 to 20 hrs by broth microdilution; format: functional; in short: as §2
[20] = tested on: Pseudomonas aeruginosa; assay: Antimicrobial activity against Pseudomonas aeruginosa clinical isolate after 18 to 20 hrs by broth microdilution; format: functional; in short: as §2
[21] = Clearance in beagle dog at 10 mg/kg, iv; format: ADME, organism-based, Canis lupus familiaris; set-up: dose 10 mg/kg, route intravenous; conditions: in vivo; in short: as §1
[22] = molecular target: Voltage-gated inwardly rectifying potassium channel KCNH2 (Homo sapiens, UniProt Q12809); assay: Inhibition of human ERG by cell-based patch clamp method
[23] = Volume of distribution in beagle dog at 10 mg/kg, iv; format: ADME, organism-based, Canis lupus familiaris; set-up: dose 10 mg/kg, route intravenous; conditions: in vivo; in short: as §1
[24] = molecular target: Sodium-dependent noradrenaline transporter (Homo sapiens) (UniProt P23975); assay: Inhibition of NET (unknown origin) at 30 uM
[25] = tested on: Pseudomonas aeruginosa; assay: Antimicrobial activity against Pseudomonas aeruginosa PAO1 after 18 to 20 hrs by broth microdilution; format: functional; in short: as §2
[26] = molecular target: Voltage-dependent T-type calcium channel subunit alpha-1H (Homo sapiens, UniProt O95180); assay: Inhibition of […] channel Cav3.2 (unknown origin); in short: as §3
[27] = tested on: Escherichia coli; assay: Antimicrobial activity against Escherichia coli after 18 to 20 hrs by broth microdilution; format: functional; in short: as §2

Sequence of Voltage-gated inwardly rectifying potassium channel KCNH2 (Q12809 whole entry): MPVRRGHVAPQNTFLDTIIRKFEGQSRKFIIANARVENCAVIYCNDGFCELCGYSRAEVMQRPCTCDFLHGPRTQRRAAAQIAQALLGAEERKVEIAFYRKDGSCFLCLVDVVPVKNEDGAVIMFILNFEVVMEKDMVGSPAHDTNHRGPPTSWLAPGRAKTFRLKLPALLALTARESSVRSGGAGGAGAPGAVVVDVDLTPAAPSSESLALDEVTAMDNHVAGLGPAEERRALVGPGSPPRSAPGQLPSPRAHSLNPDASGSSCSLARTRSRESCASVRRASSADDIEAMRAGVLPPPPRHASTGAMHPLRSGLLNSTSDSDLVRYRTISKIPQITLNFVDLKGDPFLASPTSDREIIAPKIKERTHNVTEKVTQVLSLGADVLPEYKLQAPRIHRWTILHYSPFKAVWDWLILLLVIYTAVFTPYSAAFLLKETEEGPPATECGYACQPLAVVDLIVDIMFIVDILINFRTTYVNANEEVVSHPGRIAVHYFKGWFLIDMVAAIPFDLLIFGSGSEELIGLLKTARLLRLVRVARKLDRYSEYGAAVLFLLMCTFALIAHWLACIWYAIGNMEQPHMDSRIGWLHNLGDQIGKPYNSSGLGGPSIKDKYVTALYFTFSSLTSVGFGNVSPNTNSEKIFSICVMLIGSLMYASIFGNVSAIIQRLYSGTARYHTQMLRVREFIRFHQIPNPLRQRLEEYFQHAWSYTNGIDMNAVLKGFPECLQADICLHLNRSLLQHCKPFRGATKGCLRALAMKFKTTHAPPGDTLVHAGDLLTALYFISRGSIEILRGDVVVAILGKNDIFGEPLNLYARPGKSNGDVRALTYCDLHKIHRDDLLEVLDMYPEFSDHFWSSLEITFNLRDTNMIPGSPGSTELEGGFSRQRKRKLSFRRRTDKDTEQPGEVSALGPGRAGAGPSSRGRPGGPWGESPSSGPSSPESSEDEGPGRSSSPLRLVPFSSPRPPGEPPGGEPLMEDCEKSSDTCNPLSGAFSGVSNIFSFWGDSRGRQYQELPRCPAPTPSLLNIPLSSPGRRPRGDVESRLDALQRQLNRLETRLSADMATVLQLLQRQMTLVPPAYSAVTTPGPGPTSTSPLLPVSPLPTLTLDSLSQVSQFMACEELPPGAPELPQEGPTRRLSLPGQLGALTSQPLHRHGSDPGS
Sequence of Sodium channel protein type 5 subunit alpha (Q14524 whole entry): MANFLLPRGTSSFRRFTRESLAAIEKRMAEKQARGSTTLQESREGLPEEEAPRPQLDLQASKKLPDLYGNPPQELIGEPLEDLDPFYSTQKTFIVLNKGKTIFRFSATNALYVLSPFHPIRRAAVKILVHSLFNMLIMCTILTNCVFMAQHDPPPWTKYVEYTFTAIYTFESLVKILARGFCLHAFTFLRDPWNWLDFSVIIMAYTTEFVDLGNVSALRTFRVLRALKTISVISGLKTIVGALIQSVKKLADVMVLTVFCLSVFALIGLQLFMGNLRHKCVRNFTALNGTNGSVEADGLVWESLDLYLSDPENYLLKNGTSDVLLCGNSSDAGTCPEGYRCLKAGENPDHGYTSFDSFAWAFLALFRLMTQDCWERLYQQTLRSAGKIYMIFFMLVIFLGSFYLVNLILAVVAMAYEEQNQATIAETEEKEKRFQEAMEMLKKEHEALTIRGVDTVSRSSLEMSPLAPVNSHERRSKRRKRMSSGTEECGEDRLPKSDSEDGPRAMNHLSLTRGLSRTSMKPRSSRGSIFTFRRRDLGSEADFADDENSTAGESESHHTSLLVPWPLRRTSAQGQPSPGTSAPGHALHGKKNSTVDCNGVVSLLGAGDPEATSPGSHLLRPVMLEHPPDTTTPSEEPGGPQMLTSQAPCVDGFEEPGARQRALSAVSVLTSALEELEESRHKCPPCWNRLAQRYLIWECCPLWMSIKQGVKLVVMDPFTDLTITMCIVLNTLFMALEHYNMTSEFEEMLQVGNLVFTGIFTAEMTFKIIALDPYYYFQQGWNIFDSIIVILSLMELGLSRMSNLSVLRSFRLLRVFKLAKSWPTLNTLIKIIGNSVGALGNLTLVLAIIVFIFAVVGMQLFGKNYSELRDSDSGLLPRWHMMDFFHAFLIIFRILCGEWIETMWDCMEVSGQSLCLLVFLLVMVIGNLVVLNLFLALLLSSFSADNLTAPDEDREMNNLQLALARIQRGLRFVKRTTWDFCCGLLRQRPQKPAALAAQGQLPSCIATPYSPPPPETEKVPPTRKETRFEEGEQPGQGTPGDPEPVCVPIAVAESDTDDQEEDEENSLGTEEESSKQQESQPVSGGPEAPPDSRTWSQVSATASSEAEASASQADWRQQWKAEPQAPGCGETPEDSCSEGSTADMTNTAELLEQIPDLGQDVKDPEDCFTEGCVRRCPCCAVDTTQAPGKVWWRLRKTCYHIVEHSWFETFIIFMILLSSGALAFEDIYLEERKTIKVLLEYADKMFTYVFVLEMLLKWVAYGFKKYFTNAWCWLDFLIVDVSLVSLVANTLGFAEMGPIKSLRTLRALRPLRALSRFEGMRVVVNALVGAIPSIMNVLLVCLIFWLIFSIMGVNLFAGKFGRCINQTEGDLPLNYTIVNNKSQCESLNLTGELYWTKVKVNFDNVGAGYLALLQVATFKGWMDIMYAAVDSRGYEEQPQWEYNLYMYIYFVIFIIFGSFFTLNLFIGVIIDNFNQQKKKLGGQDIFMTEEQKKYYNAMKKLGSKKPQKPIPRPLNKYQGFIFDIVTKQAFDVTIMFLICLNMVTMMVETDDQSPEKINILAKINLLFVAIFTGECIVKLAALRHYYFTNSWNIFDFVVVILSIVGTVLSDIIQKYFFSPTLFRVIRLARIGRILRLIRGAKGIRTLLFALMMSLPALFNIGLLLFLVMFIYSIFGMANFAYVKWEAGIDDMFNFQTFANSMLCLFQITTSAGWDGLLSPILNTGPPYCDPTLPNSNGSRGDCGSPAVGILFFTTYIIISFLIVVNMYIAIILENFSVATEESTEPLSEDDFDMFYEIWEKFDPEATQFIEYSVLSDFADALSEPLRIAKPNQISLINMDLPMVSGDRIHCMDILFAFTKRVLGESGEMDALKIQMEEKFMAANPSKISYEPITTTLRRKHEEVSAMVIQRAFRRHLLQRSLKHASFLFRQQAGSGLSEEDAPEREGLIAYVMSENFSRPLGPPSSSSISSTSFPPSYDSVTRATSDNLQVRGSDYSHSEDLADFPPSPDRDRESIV
Sequence of 5-hydroxytryptamine receptor 4 (Homo sapiens) (Q13639 whole entry): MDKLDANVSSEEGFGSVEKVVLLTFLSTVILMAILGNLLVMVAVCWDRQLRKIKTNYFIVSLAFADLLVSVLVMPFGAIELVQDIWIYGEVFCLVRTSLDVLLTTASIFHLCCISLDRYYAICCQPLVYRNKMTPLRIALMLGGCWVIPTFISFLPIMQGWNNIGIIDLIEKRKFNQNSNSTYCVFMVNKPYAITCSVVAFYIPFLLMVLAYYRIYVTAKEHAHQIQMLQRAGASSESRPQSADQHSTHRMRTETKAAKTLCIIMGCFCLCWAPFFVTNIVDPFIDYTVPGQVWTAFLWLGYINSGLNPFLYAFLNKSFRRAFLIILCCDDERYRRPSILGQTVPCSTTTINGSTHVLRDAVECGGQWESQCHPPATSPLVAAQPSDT
Sequence of Sodium-dependent noradrenaline transporter (Homo sapiens) (P23975 whole entry): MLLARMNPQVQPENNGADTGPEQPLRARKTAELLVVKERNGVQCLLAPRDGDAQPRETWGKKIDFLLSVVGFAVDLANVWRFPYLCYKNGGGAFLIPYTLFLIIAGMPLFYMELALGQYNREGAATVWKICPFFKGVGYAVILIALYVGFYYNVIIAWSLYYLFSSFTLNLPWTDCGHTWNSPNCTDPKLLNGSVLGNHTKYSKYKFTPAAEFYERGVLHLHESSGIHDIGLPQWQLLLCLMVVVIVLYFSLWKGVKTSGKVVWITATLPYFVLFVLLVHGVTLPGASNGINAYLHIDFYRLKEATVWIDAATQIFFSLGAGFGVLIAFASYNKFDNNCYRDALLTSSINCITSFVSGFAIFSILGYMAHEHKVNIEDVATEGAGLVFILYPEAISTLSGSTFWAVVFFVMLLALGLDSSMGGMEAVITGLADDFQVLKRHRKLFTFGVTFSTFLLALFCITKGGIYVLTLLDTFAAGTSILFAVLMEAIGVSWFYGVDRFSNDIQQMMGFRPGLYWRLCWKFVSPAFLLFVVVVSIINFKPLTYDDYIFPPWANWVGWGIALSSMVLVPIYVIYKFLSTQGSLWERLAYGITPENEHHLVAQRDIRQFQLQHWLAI
Sequence of Sodium-dependent serotonin transporter (Homo sapiens) (P31645 whole entry, looked up): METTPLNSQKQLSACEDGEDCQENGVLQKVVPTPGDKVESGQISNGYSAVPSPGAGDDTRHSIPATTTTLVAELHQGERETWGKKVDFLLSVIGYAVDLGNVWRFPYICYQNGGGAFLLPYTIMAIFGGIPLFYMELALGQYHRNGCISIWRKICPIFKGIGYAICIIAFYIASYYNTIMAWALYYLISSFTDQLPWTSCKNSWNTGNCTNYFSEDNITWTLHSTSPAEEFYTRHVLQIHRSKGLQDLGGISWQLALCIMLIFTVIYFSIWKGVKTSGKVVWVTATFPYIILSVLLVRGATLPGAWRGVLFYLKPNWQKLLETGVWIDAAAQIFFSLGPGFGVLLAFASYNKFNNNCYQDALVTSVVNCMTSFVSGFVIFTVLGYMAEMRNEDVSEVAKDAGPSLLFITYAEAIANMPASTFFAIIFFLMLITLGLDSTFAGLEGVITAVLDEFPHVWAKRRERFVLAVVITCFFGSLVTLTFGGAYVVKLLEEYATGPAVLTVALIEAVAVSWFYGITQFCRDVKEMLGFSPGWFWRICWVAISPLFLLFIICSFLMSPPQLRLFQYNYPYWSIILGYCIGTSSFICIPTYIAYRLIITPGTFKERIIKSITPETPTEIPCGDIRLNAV

Row | SMILES | MIC90 [2] [µg/mL] | logD [4] | solubility [10] [µM] | IC50 [12] [nM] | fraction unbound [16] | MIC90 [19] [µg/mL] | IC50 [22] [nM] | MIC90 [25] [µg/mL] | other results
1 | COc1cnc2ccc(=O)n(C[C@H](N)[C@H]3CC[C@H](NCc4ccc5c(n4)NC(=O)CO5)CC3)c2c1 | 0.5 (≈ 1.04 µM) | -0.86 | > 333 | 2 | 0.78 | 8 (≈ 16.7 µM) | > 333000 | 1 (≈ 2.09 µM) | half-life [1]: 8 h; IC50 [3]: > 333000 nM; half-life [5]: 9 h; IC50 [6]: > 333000 nM; inhibition [7]: 32%; clearance [8]: 47 mL/min/kg; inhibition [9]: 32%; IC50 [11]: > 333000 nM; Vd [13]: 13 L/kg; MIC90 [14]: 8 µg/mL (≈ 16.7 µM); AUC [15]: 3900 ng·h/mL; AUC [17]: 3800 ng·h/mL; IC50 [18]: > 333000 nM; MIC90 [20]: 4 µg/mL (≈ 8.36 µM); clearance [21]: 14 mL/min/kg; Vd [23]: 2.7 L/kg; inhibition [24]: 52%; IC50 [26]: > 333000 nM; MIC90 [27]: 0.5 µg/mL (≈ 1.04 µM)
2 | CNC(Cn1c(=O)cnc2cc(F)c(OC)cc21)[C@H]1CC[C@H](NCc2ncc3c(n2)NC(=O)CO3)CC1 (mixture of isomers) | 16 (≈ 31.3 µM) |  | > 333 | 39 |  | 64 (≈ 125 µM) |  | > 64 | 
3 | Cc1cc(=O)n(C[C@H](N)[C@H]2CC[C@H](NCc3ncc4c(n3)NC(=O)CO4)CC2)c2cc(F)ccc12 | 0.5 (≈ 1.04 µM) | 0.06 | > 333 | 2 | 0.66 | 4 (≈ 8.32 µM) | > 333000 | 2 (≈ 4.16 µM) | 
4 | COc1ccc2ncc(=O)n(CC(N)C3(F)CCC(NCc4ccc5c(n4)NC(=O)CO5)CC3)c2c1 (racemic) | 2 (≈ 4.03 µM) | 0.25 | > 333 | 5 | 0.68 | 0.5 (≈ 1.01 µM) | > 33000 | 8 (≈ 16.1 µM) | 
5 | Cc1cc(=O)n(C[C@H](N)[C@H]2CC[C@H](NCc3ccc4c(n3)NC(=O)CO4)CC2)c2cc(F)ccc12 | 0.5 (≈ 1.04 µM) | -0.05 | > 333 | 3 | 0.64 | 1 (≈ 2.09 µM) |  | 0.5 (≈ 1.04 µM) | 
6 | C[C@H]1COc2c(N3CCN(C)CC3)c(F)cc3c(=O)c(C(=O)O)cn1c23.C[C@H]1COc2c(N3CCN(C)CC3)c(F)cc3c(=O)c(C(=O)O)cn1c23.O [LEVOFLOXACIN] |  |  |  |  |  |  |  |  | MIC90 [14]: 64 µg/mL; MIC90 [20]: 16 µg/mL; MIC90 [27]: 16 µg/mL
7 | COc1ccc2ccc(=O)n(C[C@H](N)[C@H]3CC[C@H](NCc4ncc5c(n4)NC(=O)CO5)CC3)c2c1 | 0.5 (≈ 1.04 µM) | -0.54 | > 333 | 5 | 0.71 | 8 (≈ 16.7 µM) | > 100000 | 2 (≈ 4.18 µM) | 
8 | COc1ccc2ncc(=O)n(C[C@H](N)[C@H]3CC[C@H](NCc4ccc5c(n4)NC(=O)CO5)CC3)c2c1 | 0.5 (≈ 1.04 µM) | -0.36 | > 333 | 1 | 0.7 | 1 (≈ 2.09 µM) | > 333000 | 0.5 (≈ 1.04 µM) | 
9 | COc1ccc2ncc(=O)n(C[C@H](N)[C@H]3CC[C@H](NCc4ncc5c(n4)NC(=O)CO5)CC3)c2c1 | 0.2 (≈ 0.417 µM) | -0.48 | > 333 | 2 | 0.6 | 1 (≈ 2.09 µM) | > 333000 | 0.5 (≈ 1.04 µM) | 
10 | COc1ccc2ncc(=O)n(CC[C@]3(N)CC[C@H](NCc4ccc5c(n4)NC(=O)CO5)CC3)c2c1 | 1 (≈ 2.09 µM) |  | > 333 | 2 |  | 2 (≈ 4.18 µM) |  | 8 (≈ 16.7 µM) | 
11 | N[C@@H](Cn1c(=O)cnc2ccc(F)cc21)[C@H]1CC[C@H](NCc2ccc3c(n2)NC(=O)CO3)CC1 | < 0.06 | -0.41 | > 333 | 28 | 0.7 | 1 (≈ 2.14 µM) | 174000 | 0.25 (≈ 0.536 µM) | 
12 | COc1cc2c(cc1F)ncc(=O)n2C[C@H](N)[C@H]1CC[C@H](NCc2ncc3c(n2)NC(=O)CO3)CC1 | 2 (≈ 4.02 µM) | -0.42 | > 333 | 4 | 0.56 | 4 (≈ 8.04 µM) | > 333000 | 2 (≈ 4.02 µM) | 
13 | N[C@@H](Cn1c(=O)ccc2ncc(F)cc21)[C@H]1CC[C@H](NCc2ccc3c(n2)NC(=O)CO3)CC1 | 1 (≈ 2.14 µM) | -1.02 | > 333 | 34 |  | 16 (≈ 34.3 µM) | > 100000 | 2 (≈ 4.29 µM) | 
14 | COc1cnc2ccc(=O)n(C[C@@H](N)[C@H]3CC[C@H](NCc4ccc5c(n4)NC(=O)CO5)CC3)c2c1 | 8 (≈ 16.7 µM) | -0.84 | > 333 | 33 | > 0.7 | 128 (≈ 267 µM) | > 100000 | 16 (≈ 33.4 µM) | 
